Here are results for two molecules from paper PMC3104004 (European Journal of Nuclear Medicine and Molecular Imaging, 2011).

Data set [1] deals with kidney of PC-3-bearing mice. Particulars: PC-3-bearing athymic mice, 30 min after injection; ref 26 (Zheng et al.); cited from earlier work.
The subject of data set [2] is human prostate VCaP xenografts. Briefly: Dynamic PET scanning with quantitative VOI analysis in VCaP tumour-bearing mice. It is filed as in vivo, male NMRI nu/nu mice. In a few lines: (§1)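 Male NMRI nu/nu mice, 6–7 weeks old, inoculated s.c. in the right shoulder with ~5×10^6 VCaP or PC-3 cells in PBS. Under isoflurane/oxygen, prone, on a microPET with a heating mat. Test tracer 100 μl (8.1–1.2 MBq) given by tail-vein cannula; dynamic full-body scan for 20 min from injection. Tumour VOIs drawn manually, averaged over two analysts. %ID/g = VOI activity/injected dose ×100; steady-state taken from last 10 min; median, IQR; Mann-Whitney U.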

The next data set concerns PC-3 tumours. Put plainly: Dynamic PET scanning with quantitative VOI analysis in PC-3 tumour-bearing mice. The conditions noted are these: tail vein injection 100 μl; last 10 min of 20 min scan; N = 3. It is filed as in vivo, male NMRI nu/nu mice. The gist of the method:
as §1

Data set [3] deals with VCaP tumour and preselected organs. Put plainly: Ex vivo biodistribution in VCaP tumour-bearing mice. Particulars: 30 min after injection, 100 μl iv. Also noted: species or system male NMRI nu/nu mice. The gist of the method:
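Done after PET. VCaP-bearing mice killed 60 min after i.v. tail-vein 68Ga-labelled bombesin-analogue tracer (300 pmol, 1.5–0.5 MBq), or 30 min after 18F-choline tracer (100 μl, 8.1–1.2 MBq). Gamma-counted: tumour, liver, heart, blood, muscle, tail, kidneys, pancreas and colon. %ID/g corrected for activity left in the tail; mean ± SD, four mice per tracer; unpaired t-test.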

Take `C[N+](C)([11CH3])CCO` [^11C-choline]: the kidney uptake in data set [1] is listed as 5.1 ± 1.8 %ID/g.
For the molecule `C[N+](C)(C[18F])CCO` [^18F-FCH, N-[^18F]-fluoromethyl-N-(2-hydroxyethyl)-N,N-dimethylammonium], the “time at which tumour uptake reached a plateau phase” value in data set [2] (dynamic PET, VCaP tumour, after injection) is given as “less than 10 min”. For the same molecule, in data set [2] (tail vein injection 100 μl, 8.1–1.2 MBq, 10–20 min after injection, N = 8), the “VCaP tumour uptake determined from PET at steady-state (plateau phase)” value amounted to 1.6 ± 0.5 %ID/g. In addition, the “PC-3 tumour uptake from PET (plateau phase)” value in the data set with PC-3 tumours was 1.2 ± 0.3 %ID/g. In data set [3] (VCaP-bearing mice, N = 4), this molecule yielded an uptake in blood of 0.8 ± 0.1 %ID/g tissue, an uptake in heart of 4.7 ± 0.5 %ID/g tissue, an uptake in kidneys of 35.7 ± 4.1 %ID/g and an uptake in liver of 13.0 ± 1.7 %ID/g tissue. In data set [3] (VCaP-bearing mice, N = 4), the uptake in muscle came out at 0.9 ± 0.2 %ID/g tissue and the “uptake in pancreas (GRPR-positive)” value is 3.6 ± 1.0 %ID/g. In addition, the “VCaP tumour uptake (biodistribution)” value in data set [3] (ex vivo counting) came to 2.1 ± 0.4 %ID/g.
